The results in this text go back to ChEMBL document CHEMBL4406859, “Antitumor and antiviral activities of 4-substituted 1,2,3-triazolyl-2,3-dibenzyl-L-ascorbic acid derivatives” (Eur J Med Chem, 2019).

The subject of series [1] is HCT-116. The experiment in a line: Antiproliferative activity against human HCT116cells assessed as reduction in cell viability incubated for 72 hrs by MTT assay. The format is functional, cell-based. As to conditions: HCT-116, 72 h. In short, it runs like this:
(§1)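 Cells (ATCC) grown in DMEM with 10 FBS, penicillin/streptomycin, 2 mM glutamine, 37 °C, 5 CO2. 5000 cells/well seeded; after 24 h, freshly prepared dilutions at five concentrations (0.01–100 μM) added for 72 h. MTT read-out; absorbance converted to percentage growth by NIH formulas. Two experiments in quadruplicate; IC50 by linear regression.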

In series [2] the test system is CFPAC-1. The experiment in a line: Antiproliferative activity against human CFPAC-1 cells assessed as reduction in cell viability incubated for 72 hrs by MTT assay. It counts as functional, cell-based. As to conditions: Homo sapiens, CFPAC-1, 72 h; read-out: IC50. The method, boiled down: as §1
For orientation: Formazan colour is commonly taken as a measure of viable cells.

Series [3] concerns SW-620. The experiment in a line: Antiproliferative activity against human SW620 cells assessed as reduction in cell viability incubated for 72 hrs by MTT assay. As to conditions: SW-620, 72 h. It counts as functional, cell-based. The method, boiled down: as §1
The subject of series [4] is MCF7. The experiment in a line: Antiproliferative activity against human MCF7 cells assessed as reduction in cell viability incubated for 72 hrs by MTT assay. The following applies: MCF7, 72 h. It counts as functional, cell-based. The method, boiled down:
as §1

Series [5] deals with A549. Nature of the series: Antiproliferative activity against human A549 cells assessed as reduction in cell viability incubated for 72 hrs by MTT assay. The format is functional, cell-based. The following applies: A549, 72 h. In short, it runs like this:
as §1

Series [6] deals with HepG2. Nature of the series: Antiproliferative activity against human HepG2 cells assessed as reduction in cell viability incubated for 72 hrs by MTT assay. The format is functional, cell-based. As to conditions: HepG2, 72 h. In short, it runs like this:
as §1

In series [7] the test system is HFF. The experiment in a line: Cytotoxicity against human HFF cells assessed as reduction in cell viability incubated for 72 hrs by MTT assay. The format is cell-based. In short, it runs like this: as §1
In series [8] the test system is HeLa. Nature of the series: Antiproliferative activity against human HeLa cells assessed as reduction in cell viability incubated for 72 hrs by MTT assay. It counts as functional, cell-based. In short, it runs like this:
as §1

Series [9] concerns Human adenovirus 2. Nature of the series: Antiviral activity against Human adenovirus 2 infected in human HELF cells assessed as reduction in virus-induced cytopathogenicity incubated for 7 days by microscopic analysis. It counts as functional, organism-based. As to conditions: Human mastadenovirus C, 168 h.
Series [10] can be described thus: Cytotoxicity against human HELF cells assessed as minimum cytotoxic concentration by observing alteration in cell morphology incubated for 3 days by microscopic analysis. It counts as cell-based. The following applies: HELF cells. The method, boiled down:
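Read-out is the minimum cytotoxic concentration (MCC): the lowest compound concentration giving a microscopically detectable change in cell morphology. Measured on confluent human embryonic lung (HEL) fibroblast cultures exposed to a range of compound concentrations.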

Where only a bound is given, the exact number is not on record here.

Turning to `O=C1O[C@H]([C@@H](O)Cn2cc(-c3cc(F)cc(F)c3)nn2)C(OCc2ccccc2)=C1OCc1ccccc1`, the IC50 (commonly the concentration at which inhibition is half-maximal) is 48.2 µM in series [1]; 62.4 µM in series [2]; above 100 µM in series [3]; 27.7 µM in series [4]; 41.2 µM in [5]; 11.6 µM in series [6]. The IC50 in series [7] is above 100 µM; in series [8] it was 40.8 µM.
Take `O=C1O[C@H]([C@@H](O)Cn2cc(CNS(=O)(=O)c3ccc(Cl)cc3)nn2)C(OCc2ccccc2)=C1OCc1ccccc1`: the IC50 stood at 8.38 µM in series [1]; 38.9 µM in series [2]; 18 µM in [3]; 4.17 µM in [4]; 2.87 µM in [5]; 7.51 µM in series [6]. Moreover, the values for the concentration for half-maximal inhibition (IC50) in series [7] and in series [8] were 0.02 µM and 13.6 µM, respectively.
Regarding `COc1ccccc1-c1cn(C[C@H](O)[C@H]2OC(=O)C(OCc3ccccc3)=C2OCc2ccccc2)nn1`, the concentration for half-maximal inhibition (IC50) in [1], in series [2], in series [3], in series [4], in series [5] and in series [6] was above 100 µM in each case. Also, the IC50 in series [7] is 0.05 µM; in series [8], above 100 µM.
For `CC(C)(C)OC(=O)N1CCN(C(=S)SCc2cn(C[C@H](O)[C@H]3OC(=O)C(OCc4ccccc4)=C3OCc3ccccc3)nn2)CC1`, the IC50 in [1], in [2], in series [3], in series [4], in series [5] and in series [6] was above 100 µM in each case. The IC50 in series [7] was 0.06 µM; in series [8], above 100 µM.
As to `O=C1O[C@H]([C@@H](O)Cn2cc(-c3ccc(Br)cc3)nn2)C(OCc2ccccc2)=C1OCc1ccccc1`, the concentration for half-maximal inhibition (IC50) in [1] was determined as 9.42 µM; in [2], 5.83 µM; in series [3], 3.76 µM; in series [4] it was 5.62 µM; in [5], 0.75 µM; in series [7], 5.1 µM. In series [8], the IC50 was determined as 3.91 µM.
For `CCCCCc1ccc(-c2cn(C/C=C3\OC(=O)C(OCc4ccccc4)=C3OCc3ccccc3)nn2)cc1`, the IC50 in [1], in [2], in series [3], in series [4], in [5] and in series [6] was above 100 µM each time. The IC50 in series [7] and in [8] was above 100 µM throughout.
Regarding `Cc1ccc(S(=O)(=O)NCc2cn(C[C@H](O)[C@H]3OC(=O)C(OCc4ccccc4)=C3OCc3ccccc3)nn2)cc1`, the 50% inhibitory concentration (IC50) came to 13.1 µM in series [1]; 68 µM in series [2]; 45.8 µM in series [3]; 6.4 µM in series [4]; 16.8 µM in [5]; 24.9 µM in series [6]. Also, the results for the 50% inhibitory concentration (IC50) in [7] and in series [8] were 0.05 µM and 14.4 µM, respectively.
Consider `O=C1O[C@H]([C@@H](O)Cn2cc(CCCCl)nn2)C(OCc2ccccc2)=C1OCc1ccccc1`, for which the IC50 in [1] was determined as 36.1 µM; in series [2] it was 58.8 µM; in series [3], 68.5 µM; in [4] it was 24.5 µM; in series [5], 29 µM; in series [6] it was 35 µM. In addition, the results for the IC50 in series [7] and in series [8] were 27.1 µM and 36.7 µM, respectively.
Turning to `O=C1O[C@H]([C@@H](O)CO)C(O)=C1O` [ASCORBIC ACID], the half-maximal inhibitory concentration (IC50) in [1], in series [2], in [3], in series [4], in [5] and in [6] was above 100 µM each time. The IC50 in series [7] and in series [8] was above 100 µM in each case.
As to `O=C1O/C(=C\Cn2cc(-c3cc(C(F)(F)F)cc(C(F)(F)F)c3)nn2)C(OCc2ccccc2)=C1OCc1ccccc1`, the half-maximal inhibitory concentration (IC50) in series [1], in [2], in series [3], in series [4], in [5] and in [6] was above 100 µM each time. In addition, the IC50 in series [7] and in [8] was above 100 µM throughout.
Consider `COc1ccc(-c2cn(C[C@H](O)[C@H]3OC(=O)C(OCc4ccccc4)=C3OCc3ccccc3)nn2)cc1`, for which the half-inhibitory concentration (IC50) was above 100 µM in [1]; 26 µM in series [2]; 58.2 µM in series [3]; 99.7 µM in series [4]; 28.3 µM in [5]; 46.4 µM in series [6]. Besides, the IC50 was below 0.01 µM in series [7] and 16.4 µM in series [8].
Take `Cc1ccc(-c2cn(C[C@H](O)[C@H]3OC(=O)C(OCc4ccccc4)=C3OCc3ccccc3)nn2)cc1`: the half-inhibitory concentration (IC50) in series [1] was above 100 µM; in [2], above 100 µM; in series [3] it was above 100 µM; in series [4], above 100 µM; in series [5] it was 8.69 µM; in [6], 8.77 µM. In addition, the IC50 in series [7] was above 100 µM; in series [8] it was 25.5 µM.
On to `O=C1O/C(=C\Cn2cc(CCCCl)nn2)C(OCc2ccccc2)=C1OCc1ccccc1`, for which the IC50 is 66.8 µM in series [1]; above 100 µM in series [2]; 21.6 µM in series [3]; 23.6 µM in [4]; 81.1 µM in [6]; 94.1 µM in series [7]. Besides, the 50% inhibitory concentration (IC50) in [8] turned out to be 66.8 µM.
In the case of `O=C1O[C@H]([C@@H](O)Cn2cc(CCO)nn2)C(OCc2ccccc2)=C1OCc1ccccc1`, the IC50 in series [1] was 72.7 µM; in series [2], above 100 µM; in series [3] it was above 100 µM; in [4], 63.4 µM; in series [5] it was above 100 µM; in series [6], 68.1 µM. Moreover, the IC50 in [7] is 58.5 µM; in series [8], 68.8 µM.
Regarding `O=C1O/C(=C\Cn2cc(C3CC3)nn2)C(OCc2ccccc2)=C1OCc1ccccc1`, the IC50 was 32.4 µM in series [1]; 97.1 µM in [2]; 29.5 µM in series [3]; 9.27 µM in series [4]; above 100 µM in series [5]; 53.1 µM in series [6]. The IC50 in [7] worked out at 17 µM; in series [8], 76.8 µM.
For the compound `O=C1O[C@H]([C@@H](O)Cn2cc(-c3cccc(O)c3)nn2)C(OCc2ccccc2)=C1OCc1ccccc1`, the IC50 in series [1] is 42.9 µM; in series [2] it was 54.1 µM; in series [3] it was above 100 µM; in [4], 51.8 µM; in series [5], 59.9 µM; in [6], 62.7 µM. The IC50 in series [7] came out at 39 µM.
As for `CCCCCc1ccc(-c2cn(C[C@H](O)[C@H]3OC(=O)C(OCc4ccccc4)=C3OCc3ccccc3)nn2)cc1`, the half-maximal inhibitory concentration (IC50) in series [1] came to 13.8 µM; in series [2], 9.89 µM; in [3] it was 12.2 µM; in [4], 9.01 µM; in [5] it was 6.22 µM; in series [6] it was 7.46 µM. Also, the figures for the concentration for half-maximal inhibition (IC50) in series [7] and in series [8] were above 100 µM and 8.39 µM, respectively.
With `Cc1cn([C@H]2C[C@H](F)[C@@H](CO)O2)c(=O)[nH]c1=O` [ALOVUDINE], the 50% effective concentration (EC50) (in general, the concentration that produces a half-maximal response) in [9] amounted to 22 µM. The MCC at 72 h in [10] is above 250 µM.
Turning to `O=C1O[C@H]([C@@H](O)Cn2cc(CNS(=O)(=O)c3ccc(F)cc3)nn2)C(OCc2ccccc2)=C1OCc1ccccc1`, the concentration for half-maximal inhibition (IC50) came out at 22.9 µM in series [1]; 34.7 µM in series [2]; 41.1 µM in [3]; 26.8 µM in series [4]; 22.5 µM in [5]; 18.3 µM in series [6]. Moreover, the IC50 in [7] came to 0.03 µM; in series [8], 25 µM.
Turning to `CCCCCCCCCCc1cn(C/C=C2\OC(=O)C(OCc3ccccc3)=C2OCc2ccccc2)nn1`, the IC50 in series [1] is 98.8 µM; in [2] it was above 100 µM; in [3], 91.7 µM; in series [4], 72 µM; in series [5] it was above 100 µM; in [6], above 100 µM. Also, the IC50 in series [7] and in series [8] was above 100 µM each time.
`O=C1O[C@H]([C@@H](O)Cn2cc(-c3cc(C(F)(F)F)cc(C(F)(F)F)c3)nn2)C(OCc2ccccc2)=C1OCc1ccccc1`: the concentration for half-maximal inhibition (IC50) in [1] came to 57.2 µM; in series [2], 66.5 µM; in series [3] it was 49.2 µM; in series [4], 45.9 µM; in series [5], 28.9 µM; in [6], 33.8 µM. Moreover, the concentration for half-maximal inhibition (IC50) in series [7] was found to be 80.7 µM; in [8], 35.5 µM.
`Nc1ccn([C@H]2CC[C@@H](CO)O2)c(=O)n1` [ZALCITABINE]: the EC50 in [9] was determined as 10 µM. The MCC at 72 h in series [10] is above 250 µM.
